Reference: ChEMBL document CHEMBL1955770, “Inhibition of S/G2 phase CDK4 reduces mitotic fidelity” (J Biol Chem, 2006)

Legend:
[1] = biological target: Tyrosine-protein kinase ABL2 (Homo sapiens) (UniProt P42684); test: Inhibition of ABL2 at 1 uM
Procedure, shortened: (§1)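 Competition binding screen across a kinase panel with compound at 1 μM. Read-out is % competition. Kinases not hit at this concentration were scored '<50'. No Kd was determined for hits.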

[2] = biological target: Aurora kinase A (Homo sapiens) (UniProt O14965); test: Inhibition of AURKA at 1 uM; procedure, shortened: as §1
Sequence of Aurora kinase A (Homo sapiens) (O14965 whole entry): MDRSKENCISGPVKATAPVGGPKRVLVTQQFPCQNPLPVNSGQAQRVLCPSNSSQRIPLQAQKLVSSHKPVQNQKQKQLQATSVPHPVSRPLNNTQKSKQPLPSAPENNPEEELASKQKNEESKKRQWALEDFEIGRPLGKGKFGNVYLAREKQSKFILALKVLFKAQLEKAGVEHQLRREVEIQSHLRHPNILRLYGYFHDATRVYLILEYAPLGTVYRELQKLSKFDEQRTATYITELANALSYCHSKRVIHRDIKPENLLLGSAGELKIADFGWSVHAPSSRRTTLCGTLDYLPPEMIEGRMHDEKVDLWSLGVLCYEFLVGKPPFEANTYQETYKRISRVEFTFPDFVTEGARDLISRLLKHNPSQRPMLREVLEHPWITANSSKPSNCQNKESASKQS

[3] = biological target: Cytoplasmic tyrosine-protein kinase BMX (Homo sapiens) (UniProt P51813); test: Inhibition of BMX at 1 uM; procedure, shortened: as §1
[4] = biological target: Serine/threonine-protein kinase B-raf (Homo sapiens) (UniProt P15056); test: Inhibition of BRAF at 1 uM; procedure, shortened: as §1
Sequence of Serine/threonine-protein kinase B-raf (Homo sapiens) (P15056 whole entry): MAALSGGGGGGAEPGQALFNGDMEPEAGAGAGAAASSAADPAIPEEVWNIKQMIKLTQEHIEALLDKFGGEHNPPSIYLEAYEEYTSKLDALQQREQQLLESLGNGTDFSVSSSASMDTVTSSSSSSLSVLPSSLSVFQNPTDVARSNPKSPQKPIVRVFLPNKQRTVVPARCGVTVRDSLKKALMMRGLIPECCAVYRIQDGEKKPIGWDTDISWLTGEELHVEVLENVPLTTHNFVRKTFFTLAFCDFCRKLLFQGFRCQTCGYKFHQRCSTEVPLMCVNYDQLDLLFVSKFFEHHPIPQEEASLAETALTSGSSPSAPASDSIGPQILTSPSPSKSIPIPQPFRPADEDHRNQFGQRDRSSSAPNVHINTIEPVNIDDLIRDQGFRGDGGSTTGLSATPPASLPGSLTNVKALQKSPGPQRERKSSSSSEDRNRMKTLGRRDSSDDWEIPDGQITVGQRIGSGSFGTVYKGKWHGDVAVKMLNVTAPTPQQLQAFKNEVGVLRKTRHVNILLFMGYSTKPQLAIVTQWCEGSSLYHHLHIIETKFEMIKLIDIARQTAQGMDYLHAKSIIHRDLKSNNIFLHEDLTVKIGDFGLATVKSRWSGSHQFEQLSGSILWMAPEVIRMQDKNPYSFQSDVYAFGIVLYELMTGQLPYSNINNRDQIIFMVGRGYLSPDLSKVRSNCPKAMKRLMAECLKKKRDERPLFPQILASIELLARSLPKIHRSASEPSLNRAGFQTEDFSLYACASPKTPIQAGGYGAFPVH

[5] = system: Serine/threonine-protein kinase B-raf (Homo sapiens), P15056 [V600E]; test: Inhibition of BRAF(V600E) at 1 uM; procedure, shortened: as §1
[6] = biological target: Calcium/calmodulin-dependent protein kinase type II subunit alpha (Homo sapiens) (UniProt Q9UQM7); test: Inhibition of CAMK2A at 1 uM; procedure, shortened: as §1
[7] = biological target: Calcium/calmodulin-dependent protein kinase type II subunit beta (Homo sapiens) (UniProt Q13554); test: Inhibition of CAMK2B at 1 uM; procedure, shortened: as §1
[8] = biological target: Calcium/calmodulin-dependent protein kinase kinase 1 (Homo sapiens) (UniProt Q8N5S9); test: Inhibition of CAMKK1 at 1 uM
Sequence of Calcium/calmodulin-dependent protein kinase kinase 1 (Homo sapiens) (Q8N5S9 whole entry, looked up): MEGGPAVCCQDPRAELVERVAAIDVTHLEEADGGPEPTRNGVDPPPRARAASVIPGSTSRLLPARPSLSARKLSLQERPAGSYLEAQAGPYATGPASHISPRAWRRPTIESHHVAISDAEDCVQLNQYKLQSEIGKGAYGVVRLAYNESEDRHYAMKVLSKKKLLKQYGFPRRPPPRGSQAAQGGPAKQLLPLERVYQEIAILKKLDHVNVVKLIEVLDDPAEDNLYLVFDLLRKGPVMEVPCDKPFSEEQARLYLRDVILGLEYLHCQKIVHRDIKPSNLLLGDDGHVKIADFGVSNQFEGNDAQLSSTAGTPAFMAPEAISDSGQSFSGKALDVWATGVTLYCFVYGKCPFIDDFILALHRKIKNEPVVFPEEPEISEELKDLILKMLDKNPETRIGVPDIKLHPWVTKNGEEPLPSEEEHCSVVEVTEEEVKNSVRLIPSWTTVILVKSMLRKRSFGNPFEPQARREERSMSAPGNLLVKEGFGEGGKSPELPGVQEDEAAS

[9] = biological target: Cyclin-dependent kinase 5 (Homo sapiens) (UniProt Q00535); test: Inhibition of CDK5 at 1 uM
[10] = biological target: Dual specificity protein kinase CLK1 (Homo sapiens) (UniProt P49759); test: Inhibition of CLK1 at 1 uM
[11] = biological target: Dual specificity protein kinase CLK3 (Homo sapiens) (UniProt P49761); test: Inhibition of CLK3 at 1 uM
[12] = biological target: Casein kinase I isoform epsilon (Homo sapiens) (UniProt P49674); test: Inhibition of CSNK1E at 1 uM
[13] = biological target: Death-associated protein kinase 3 (Homo sapiens) (UniProt O43293); test: Inhibition of DAPK3 at 1 uM
[14] = biological target: Epidermal growth factor receptor (Homo sapiens) (UniProt P00533); test: Inhibition of EGFR at 1 uM
[15] = biological target: Ephrin type-A receptor 7 (Homo sapiens) (UniProt Q15375); test: Inhibition of EPHA7 at 1 uM
Sequence of Ephrin type-A receptor 7 (Homo sapiens) (Q15375 28-998 limits assumed): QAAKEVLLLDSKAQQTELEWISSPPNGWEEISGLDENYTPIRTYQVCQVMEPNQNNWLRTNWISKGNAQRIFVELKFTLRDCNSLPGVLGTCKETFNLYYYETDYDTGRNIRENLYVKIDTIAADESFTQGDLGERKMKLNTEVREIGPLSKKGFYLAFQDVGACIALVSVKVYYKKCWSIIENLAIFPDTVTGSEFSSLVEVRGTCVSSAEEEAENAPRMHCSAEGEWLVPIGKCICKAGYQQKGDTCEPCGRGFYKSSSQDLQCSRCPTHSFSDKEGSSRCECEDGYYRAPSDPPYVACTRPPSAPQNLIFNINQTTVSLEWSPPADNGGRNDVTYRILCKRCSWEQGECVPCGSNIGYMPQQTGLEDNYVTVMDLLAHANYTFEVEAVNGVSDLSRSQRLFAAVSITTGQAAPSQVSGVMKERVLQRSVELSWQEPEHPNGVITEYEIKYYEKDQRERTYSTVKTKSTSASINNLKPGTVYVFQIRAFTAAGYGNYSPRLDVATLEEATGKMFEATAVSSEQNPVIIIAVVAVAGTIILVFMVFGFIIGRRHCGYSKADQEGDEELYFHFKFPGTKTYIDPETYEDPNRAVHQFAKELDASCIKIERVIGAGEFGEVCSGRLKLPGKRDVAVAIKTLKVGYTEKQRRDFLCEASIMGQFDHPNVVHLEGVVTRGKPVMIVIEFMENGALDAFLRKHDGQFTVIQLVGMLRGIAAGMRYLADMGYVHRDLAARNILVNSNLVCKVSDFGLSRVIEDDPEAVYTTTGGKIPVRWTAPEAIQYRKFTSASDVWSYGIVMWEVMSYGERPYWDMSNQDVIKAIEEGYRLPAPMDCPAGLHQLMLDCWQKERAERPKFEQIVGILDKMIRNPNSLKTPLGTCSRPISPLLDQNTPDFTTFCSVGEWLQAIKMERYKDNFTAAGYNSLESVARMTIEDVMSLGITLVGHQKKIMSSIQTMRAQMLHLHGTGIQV

[16] = biological target: Mitogen-activated protein kinase 1 (Homo sapiens) (UniProt P28482); test: Inhibition of ERK2 at 1 uM
[17] = biological target: Tyrosine-protein kinase ITK/TSK (Homo sapiens) (UniProt Q08881); test: Inhibition of ITK at 1 uM
[18] = biological target: Tyrosine-protein kinase JAK1 (Homo sapiens) (UniProt P23458); test: Inhibition of JAK1(Kin.Dom.1) at 1 uM
[19] = biological target: Mitogen-activated protein kinase 8 (Homo sapiens) (UniProt P45983); test: Inhibition of JNK1 at 1 uM
Sequence of Mitogen-activated protein kinase 8 (Homo sapiens) (P45983 whole entry, the tested form may be a part): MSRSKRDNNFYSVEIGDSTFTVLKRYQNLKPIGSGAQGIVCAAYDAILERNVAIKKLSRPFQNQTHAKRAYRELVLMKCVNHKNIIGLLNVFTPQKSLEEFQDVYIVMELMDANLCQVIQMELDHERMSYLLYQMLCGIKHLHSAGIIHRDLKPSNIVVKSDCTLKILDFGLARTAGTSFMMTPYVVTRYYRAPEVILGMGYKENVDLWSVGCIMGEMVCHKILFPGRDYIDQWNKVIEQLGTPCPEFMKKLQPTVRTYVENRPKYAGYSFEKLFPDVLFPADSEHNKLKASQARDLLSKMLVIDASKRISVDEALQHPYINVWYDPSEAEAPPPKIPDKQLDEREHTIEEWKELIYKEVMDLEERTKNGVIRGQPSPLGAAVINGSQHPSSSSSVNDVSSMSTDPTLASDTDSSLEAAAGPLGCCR

[20] = biological target: LIM domain kinase 1 (Homo sapiens) (UniProt P53667); test: Inhibition of LIMK1 at 1 uM
[21] = biological target: Myosin light chain kinase 2, skeletal/cardiac muscle (Homo sapiens) (UniProt Q9H1R3); test: Inhibition of MYLK2 at 1 uM
[22] = biological target: Serine/threonine-protein kinase Nek6 (Homo sapiens) (UniProt Q9HC98); test: Inhibition of NEK6 at 1 uM
[23] = biological target: Serine/threonine-protein kinase Nek9 (Homo sapiens) (UniProt Q8TD19); test: Inhibition of NEK9 at 1 uM
[24] = biological target: Mitogen-activated protein kinase 11 (Homo sapiens) (UniProt Q15759); test: Inhibition of p38-beta at 1 uM
Sequence of Mitogen-activated protein kinase 11 (Homo sapiens) (Q15759 whole entry): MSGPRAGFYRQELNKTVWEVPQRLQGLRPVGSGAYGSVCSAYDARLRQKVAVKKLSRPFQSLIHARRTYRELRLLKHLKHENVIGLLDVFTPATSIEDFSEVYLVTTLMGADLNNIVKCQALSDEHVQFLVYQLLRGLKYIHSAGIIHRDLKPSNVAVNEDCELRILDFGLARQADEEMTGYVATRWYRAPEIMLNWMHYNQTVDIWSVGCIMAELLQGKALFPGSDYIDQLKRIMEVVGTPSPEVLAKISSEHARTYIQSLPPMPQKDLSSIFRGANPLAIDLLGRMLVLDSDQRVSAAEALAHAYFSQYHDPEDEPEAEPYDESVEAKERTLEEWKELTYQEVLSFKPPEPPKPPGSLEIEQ

[25] = biological target: Serine/threonine-protein kinase PAK 6 (Homo sapiens) (UniProt Q9NQU5); test: Inhibition of PAK6 at 1 uM
[26] = biological target: Phosphorylase b kinase gamma catalytic chain, skeletal muscle/heart isoform (Homo sapiens) (UniProt Q16816); test: Inhibition of PHKG1 at 1 uM
Sequence of Phosphorylase b kinase gamma catalytic chain, skeletal muscle/heart isoform (Homo sapiens) (Q16816 whole entry, looked up, canonical isoform): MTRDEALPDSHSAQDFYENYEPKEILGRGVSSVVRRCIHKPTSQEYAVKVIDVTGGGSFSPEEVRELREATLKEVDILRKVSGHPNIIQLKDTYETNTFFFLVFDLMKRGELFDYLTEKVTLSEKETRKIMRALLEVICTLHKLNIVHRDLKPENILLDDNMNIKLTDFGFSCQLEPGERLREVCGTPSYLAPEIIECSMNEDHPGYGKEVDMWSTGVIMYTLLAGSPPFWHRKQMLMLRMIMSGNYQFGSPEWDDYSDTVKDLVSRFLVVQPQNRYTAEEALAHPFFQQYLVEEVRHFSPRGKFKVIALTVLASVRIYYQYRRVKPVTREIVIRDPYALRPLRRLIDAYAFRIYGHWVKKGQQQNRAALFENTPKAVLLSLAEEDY

[27] = biological target: Membrane-associated tyrosine- and threonine-specific cdc2-inhibitory kinase (Homo sapiens) (UniProt Q99640); test: Inhibition of PKMYT1 at 1 uM
[28] = biological target: Receptor-interacting serine/threonine-protein kinase 2 (Homo sapiens) (UniProt O43353); test: Inhibition of RIPK2 at 1 uM
[29] = biological target: Ribosomal protein S6 kinase alpha-3 (Homo sapiens) (UniProt P51812); test: Inhibition of RPS6KA3 Kin.Dom.1 at 1 uM
[30] = biological target: Dual specificity protein kinase TTK (Homo sapiens) (UniProt P33981); test: Inhibition of TTK at 1 uM
[31] = biological target: Serine/threonine-protein kinase ULK3 (Mus musculus) (UniProt Q3U3Q1); test: Inhibition of mouse ULK3 at 1 uM

Sequence of Tyrosine-protein kinase ABL2 (Homo sapiens) (P42684 whole entry): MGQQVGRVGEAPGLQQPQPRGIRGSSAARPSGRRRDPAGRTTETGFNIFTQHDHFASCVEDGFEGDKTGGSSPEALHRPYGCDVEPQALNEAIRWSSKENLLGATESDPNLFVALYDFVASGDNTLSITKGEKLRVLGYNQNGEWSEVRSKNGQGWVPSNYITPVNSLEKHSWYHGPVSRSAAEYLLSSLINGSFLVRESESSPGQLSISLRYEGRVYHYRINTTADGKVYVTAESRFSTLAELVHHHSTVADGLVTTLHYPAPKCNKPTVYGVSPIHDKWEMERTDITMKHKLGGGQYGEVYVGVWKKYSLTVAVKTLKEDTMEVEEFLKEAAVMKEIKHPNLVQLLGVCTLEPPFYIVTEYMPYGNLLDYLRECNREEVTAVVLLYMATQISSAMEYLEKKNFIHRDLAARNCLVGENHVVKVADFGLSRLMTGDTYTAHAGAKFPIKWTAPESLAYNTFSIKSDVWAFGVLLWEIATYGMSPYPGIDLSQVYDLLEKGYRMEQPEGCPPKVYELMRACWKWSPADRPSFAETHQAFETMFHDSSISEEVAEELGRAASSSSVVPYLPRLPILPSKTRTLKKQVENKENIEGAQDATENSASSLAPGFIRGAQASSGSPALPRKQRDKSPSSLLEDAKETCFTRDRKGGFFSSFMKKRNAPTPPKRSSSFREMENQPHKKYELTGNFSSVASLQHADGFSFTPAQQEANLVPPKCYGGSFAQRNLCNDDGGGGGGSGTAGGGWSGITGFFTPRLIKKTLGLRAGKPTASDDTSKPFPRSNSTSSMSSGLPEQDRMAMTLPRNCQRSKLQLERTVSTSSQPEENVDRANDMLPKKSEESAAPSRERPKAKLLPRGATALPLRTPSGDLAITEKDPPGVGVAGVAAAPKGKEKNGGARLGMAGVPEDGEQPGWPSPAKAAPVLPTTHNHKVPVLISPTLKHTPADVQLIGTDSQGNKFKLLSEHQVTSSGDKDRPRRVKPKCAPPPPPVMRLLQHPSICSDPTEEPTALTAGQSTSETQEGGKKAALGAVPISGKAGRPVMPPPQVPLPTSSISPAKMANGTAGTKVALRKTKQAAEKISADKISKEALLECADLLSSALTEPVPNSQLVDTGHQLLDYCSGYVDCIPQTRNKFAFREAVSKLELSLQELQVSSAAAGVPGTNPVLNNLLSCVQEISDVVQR

Molecule `CN1CCN(c2ccc(Nc3nc(N)c(C(=O)c4ccc5c(c4)OCCO5)s3)cc2)CC1` has an inhibition [1] of less than 50%, an inhibition [2] of less than 50% and an inhibition [3] of less than 50%. It also gave an inhibition [4] of less than 50%, an inhibition [5] of less than 50% and an inhibition [6] of less than 50%. For the same molecule, the inhibition [7] was less than 50%, the inhibition [8] was less than 50% and the inhibition [9] was less than 50%. The inhibition [10] was 100%, the inhibition [11] was 89% and the inhibition [12] was less than 50%. It also gave an inhibition [13] of less than 50%, an inhibition [14] of less than 50% and an inhibition [15] of less than 50%. It also gave an inhibition [16] of less than 50%, an inhibition [17] of less than 50% and an inhibition [18] of 94%. It also gave an inhibition [19] of less than 50%, an inhibition [20] of less than 50% and an inhibition [21] of less than 50%. For the same molecule, the inhibition [22] was less than 50%, the inhibition [23] was less than 50% and the inhibition [24] was less than 50%. The inhibition [25] was less than 50%, the inhibition [26] was less than 50% and the inhibition [27] was less than 50%. The inhibition [28] was less than 50%, the inhibition [29] was less than 50% and the inhibition [30] was 78%. For the same molecule, the inhibition [31] was less than 50%.
